TRPC4 act: activators of mouse TRPC4 channel, primary screen, Fluo4 calcium, HEK293 TRPC4beta/mu-opioid cells. Fluo4 calcium fluorescence; stronger effect = higher value. B-score at 10 µM. 0.49% of 310,000 active. AID 2237, 2010;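 active = B-score above 5 SD of library B-scores, and initial fluorescence ratio not above library mean plus 5 SD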;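 note: positive B-score marks a calcium rise read as TRPC4 activation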
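System: HEK293 cells stably co-expressing mouse TRPC4beta and mu-opioid receptor; Schedule: Fluo4 dye loading 45 min at room temperature, 110 s recording; Detection: Fluo4 fluorescence, kinetic; Evaluation: B-scored integrated calcium fluorescence ratio; Controls: buffer (low) and maximal DAMGO (high).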
TRPC4 PAM: positive allosteric modulators of TRPC4, primary screen, cell-based, mouse TRPC4beta, HEK293 mu-opioid, Fluo-4 calcium; DAMGO EC20, Fluo-4 Ca2+ flux; stronger effect = higher value; B-score at 10 µM; 0.42% of 310,000 active;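 active = B-score of calcium response area above 5 SD of library B-scores, with initial fluorescence ratio within 5 SD of library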
TRPC6 activator: mouse TRPC6 channel activators, primary screen, cell-based, HEK293, membrane potential dye; HEK293-TRPC6 membrane potential dye fluorescence; stronger effect = higher value; B-score at 10 µM; 0.13% of 310,000 active; AID 2550, 2010;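 active = B-score of the integrated fluorescence ratio above library mean plus 3 SD, and starting fluorescence ratio within library mean plus 5 SD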;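 note: higher score means more depolarization so channel activation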
Target sequence (Q61143 whole entry, looked up): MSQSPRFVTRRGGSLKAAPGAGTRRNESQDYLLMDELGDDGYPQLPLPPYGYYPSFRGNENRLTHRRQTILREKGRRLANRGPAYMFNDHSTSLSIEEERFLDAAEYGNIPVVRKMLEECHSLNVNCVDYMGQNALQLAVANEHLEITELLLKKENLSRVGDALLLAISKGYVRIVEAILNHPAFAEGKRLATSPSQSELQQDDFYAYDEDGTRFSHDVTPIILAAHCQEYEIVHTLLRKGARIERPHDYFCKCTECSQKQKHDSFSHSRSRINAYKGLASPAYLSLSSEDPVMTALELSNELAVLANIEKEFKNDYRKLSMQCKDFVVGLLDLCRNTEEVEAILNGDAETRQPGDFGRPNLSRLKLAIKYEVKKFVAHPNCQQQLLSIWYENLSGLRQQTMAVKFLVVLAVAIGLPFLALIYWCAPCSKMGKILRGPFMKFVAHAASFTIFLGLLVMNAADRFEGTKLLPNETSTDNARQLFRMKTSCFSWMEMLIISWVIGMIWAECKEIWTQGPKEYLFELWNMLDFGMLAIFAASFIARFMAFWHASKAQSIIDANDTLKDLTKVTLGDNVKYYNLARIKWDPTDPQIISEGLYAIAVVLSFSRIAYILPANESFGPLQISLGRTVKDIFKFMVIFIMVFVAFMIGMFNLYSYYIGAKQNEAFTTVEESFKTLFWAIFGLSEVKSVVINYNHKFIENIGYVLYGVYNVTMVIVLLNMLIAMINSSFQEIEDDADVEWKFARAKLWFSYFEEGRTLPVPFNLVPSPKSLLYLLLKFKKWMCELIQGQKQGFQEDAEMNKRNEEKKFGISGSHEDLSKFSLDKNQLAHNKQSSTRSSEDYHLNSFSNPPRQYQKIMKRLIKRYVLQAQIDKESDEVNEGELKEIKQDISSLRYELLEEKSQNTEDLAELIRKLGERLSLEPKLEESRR
TRPC4 inh: inhibitors of mouse TRPC4 channel, primary screen, Fluo4 calcium, HEK293 TRPC4beta/mu-opioid cells; B-score at 10 µM; Short transient receptor potential channel 4 (Mus musculus), Q9QUQ5; AID 2247, 2010; 0.39% of 300,000 active; DAMGO-evoked Fluo4 calcium flux; stronger effect = lower value;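 active = B-score over 3 SD under the library average, no early fluorescence shift, positive overall ratio signal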
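Assay system: HEK293 cells with stable TRPC4beta plus mu-opioid receptor expression. Dosing: single dose. Measured by: Fluo4 Ca2+ flux fluorescence. Also added: DAMGO in two steps, submaximal then maximal. Read-out: B score from integrated Fluo4 fluorescence ratio.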
TRPC6 inh: mouse TRPC6 channel inhibitors, primary screen, cell-based, HEK293, membrane potential dye | Short transient receptor potential channel 6 (Mus musculus), Q61143 | ACh-evoked depolarization; stronger effect = lower value | B-score at 10 µM | 1.1% of 310,000 active;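 active = B-score under library mean minus 3 SD, initial fluorescence not abnormally high, positive integrated signal ratio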;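 note: B-score derived from integrated fluorescence ratio over the kinetic read; more negative B-score means stronger inhibition of depolarization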
Numbers stand for hits; i = inactive. Hits are enriched below; roughly 2.3% of the tested compounds scored in any of these assays.

SMILES	TRPC4 act	TRPC4 PAM	TRPC6 activator	TRPC4 inh	TRPC6 inh
CCOC(=O)c1c(-c2ccc(OC)cc2)oc2ccc(O)cc12	i	17	i	i	i
COc1ccc(S(=O)(=O)Nc2c(O)ccc3ccccc23)cc1OC	i	i	i	i	i
Cc1ccc(Cn2c(=N)c(C(=O)NC3CCCCC3)cc3c(=O)n4ccccc4nc32)cc1	i	20	i	i	i
Cc1cc(Cl)cc(Cl)c1OCCCCN(C)C	i	36	i	i	i
CCOC(=O)C1(CCOc2ccccc2)CCN(Cc2ccc(C)o2)CC1	i	i	i	-6	i
COc1ccc(C(=O)c2c[nH]c(C(=O)N=CN(C)C)c2)cc1	i	i	i	i	i
C=CCNC(=S)N1CCN(C2CCCCC2)CC1	i	32	i	i	i
CN(C)CCN(C(=O)c1cccc(Cl)c1)c1nc2c(Cl)cccc2s1	i	11	i	i	i
Clc1cccc2c3c([nH]c12)CCNC3	i	16	i	i	i
C=CCN1C(=O)c2ccc(C(=O)N3CCN(S(=O)(=O)c4ccc(C(C)C)cc4)CC3)cc2C1=O	i	i	i	i	i
COc1cccc(-c2nn(-c3ccccc3)cc2CO)c1	i	i	i	i	i
O=C1COc2ccc(S(=O)(=O)N3CCCC3)cc2N1	i	i	i	i	i
Cn1c(N)c(C(=O)Nc2ccc(-c3ccccc3)cc2)sc1=S	i	i	i	i	i
CN(CC(=O)Nc1ccc(Cl)cc1)C(=O)CCc1ccccc1	i	i	i	i	i
COc1ccc2ccccc2c1CNC(C)c1ccccc1 (stereo not drawn)	i	i	i	i	i
Cc1ccc(C)c(N(CC(=O)NC2CCCC2)C(=O)c2csnn2)c1	70	i	i	-10	i
CCOC(=O)c1cc2c(=O)n3ccccc3nc2n(CCOC)c1=NC(=O)C(C)(C)C	152	i	i	i	i
COCCN(CCOC)C(=O)c1cc2sc3ccccc3c2s1	i	13	i	i	i
COc1ccc(OC2CCN(S(=O)(=O)c3cccc(F)c3)CC2)cc1	i	11	i	i	i
Clc1ccc(SCCn2ccnc2)cc1	63	i	i	i	i
Cc1ccc(-n2cc(CNCCc3ncc(C)[nH]3)c(-c3ccc(F)cc3)n2)cc1	133	i	i	i	i
Cc1cc(N2CCCCC2)nc(N)n1	80	i	i	i	i
Cn1nc(-c2ccc(Cl)cc2)nc2c(=O)n(C)c(=O)nc1-2	i	i	i	i	-5.1
COc1ccc(C(C(=O)NCc2ccccc2)N(C(=O)c2snc(C(N)=O)c2N)c2ccccc2OC)cc1 (stereo not drawn)	i	i	i	i	i
Cc1ccc(NC(=O)NCc2ccccn2)cc1Cl	i	i	i	i	i
SMILES	TRPC4 act	TRPC4 PAM	TRPC6 activator	TRPC4 inh	TRPC6 inh
Cc1ccc(NC(=O)COC(=O)[C@H](C)NC(N)=O)c(C)c1	i	i	i	i	i
COc1ccccc1N1CCN(C(=O)c2ccc3c(c2)NC(=O)C(CSCc2ccccc2C)N3)CC1 (stereo not drawn)	i	i	i	i	-8.77
CCCn1c(SCC(=O)NC(=O)Nc2ccc(C)cc2C)n[nH]c1=O	i	12	i	i	i
CCCn1c(Nc2ccccc2C)nc2ccccc21	i	i	i	-5	i
C[C@H](NC(=O)c1cc2cc(Cl)ccc2n1C)C(=O)N[C@@H](C(=O)O)c1ccccc1	i	i	i	i	i
COc1ccc(CCNC(=O)C2CC(=O)N(C3CCCCC3)C2)cc1OC (stereo not drawn)	i	i	i	i	i
CCc1ccc(OCC(=O)NNC(=S)NC(=O)C2CCCCC2)c(Br)c1	i	i	i	i	i
CCOC(=O)C1(Cc2ccccc2C)CCCN(Cc2ccc(NC(C)=O)cc2)C1 (stereo not drawn)	i	i	i	-9	i
CSc1ccc(C(=O)C2CCCN(C(=O)CCc3c(C)nn(C)c3C)C2)cc1 (stereo not drawn)	i	i	i	i	i
CCOc1ccc(NC(=O)N2CCCC2C(=O)NCc2ccco2)cc1 (stereo not drawn)	i	i	i	i	i
COc1ccc(N2CCN(C(CNC(=O)C(C)C)c3ccc4c(c3)OCO4)CC2)cc1 (stereo not drawn)	51	i	i	i	i
Cc1cc([N+](=O)[O-])ccc1NCc1ccco1	i	i	i	-6	i
CN(C)CC1CCCCC1OC(=O)c1ccc(Br)cc1 (stereo not drawn)	i	i	i	-6	i
O=C(NCCCN1CCN(CCCNC(=O)c2cccc(Cl)c2)CC1)c1cccc(Cl)c1	i	18	i	i	i
CCCC/C(C)=N/NC(=O)Nc1ccccc1	74	i	i	i	i
CCCCC(=O)NNC(=S)NC(=O)c1ccc(C)cc1	240	i	i	i	i
O=S(=O)(NCc1ccccc1Cl)c1cccs1	i	i	i	i	i
COc1ccc(Cl)cc1NC(=O)CSc1nc(NS(=O)(=O)c2ccc(C)cc2)cc(=O)[nH]1	i	i	i	i	i
COc1ccc(C(CNC(=O)Cc2ccc3ccccc3c2)N(C)C)cc1 (stereo not drawn)	135	i	i	-6	i
C=CCn1c(SCCOC)nc2c1c(=O)[nH]c(=O)n2C	i	i	i	i	i
O=c1oc2ccc(Cl)cc2cc1-c1ccccc1	i	i	i	i	i
Cc1ccccc1CN1N=C(/C=C/c2ccccc2)CCC1=O	i	14	i	i	i
Brc1cccc(-c2nc3cccnc3nc2-c2cccc(Br)c2)c1	i	i	i	i	i
CCOc1ccccc1C(=O)NCCc1cnc[nH]1	i	17	i	i	i
CC(=O)Nc1ccc(S(=O)(=O)Nn2cnnc2)cc1	i	i	i	i	i
CC(C)c1ccc(NC(=S)N(C)CCc2ccccn2)cc1	107	i	i	i	i
CC1CC(C)CN(CCCNC(=O)c2nn(C)c3c2CS(=O)(=O)c2ccccc2-3)C1 (stereo not drawn)	98	i	i	i	i

Assay outcomes from PubChem.
